“Also recorded” adds a separate entry of the source. Blank lines part the entries; values can stand above or below the compound they belong to.
Legend:
human mGlu5 [1] = target: T1, human mGlu5 (Homo sapiens, UniProt P41594); experiment: Calcium fluorescence triple-add assay, mGlu5 PAM mode; format: cell-based
rat mGlu5 = rat mGlu5 (Rattus norvegicus, UniProt P31424); experiment: [3H]methoxyPEPy radioligand competition binding; details: for displacement of [3H]methoxyPEPy radioligand binding: concentrations up to 100 μM, in words
Sequence of rat mGlu5 (P31424 21-1203): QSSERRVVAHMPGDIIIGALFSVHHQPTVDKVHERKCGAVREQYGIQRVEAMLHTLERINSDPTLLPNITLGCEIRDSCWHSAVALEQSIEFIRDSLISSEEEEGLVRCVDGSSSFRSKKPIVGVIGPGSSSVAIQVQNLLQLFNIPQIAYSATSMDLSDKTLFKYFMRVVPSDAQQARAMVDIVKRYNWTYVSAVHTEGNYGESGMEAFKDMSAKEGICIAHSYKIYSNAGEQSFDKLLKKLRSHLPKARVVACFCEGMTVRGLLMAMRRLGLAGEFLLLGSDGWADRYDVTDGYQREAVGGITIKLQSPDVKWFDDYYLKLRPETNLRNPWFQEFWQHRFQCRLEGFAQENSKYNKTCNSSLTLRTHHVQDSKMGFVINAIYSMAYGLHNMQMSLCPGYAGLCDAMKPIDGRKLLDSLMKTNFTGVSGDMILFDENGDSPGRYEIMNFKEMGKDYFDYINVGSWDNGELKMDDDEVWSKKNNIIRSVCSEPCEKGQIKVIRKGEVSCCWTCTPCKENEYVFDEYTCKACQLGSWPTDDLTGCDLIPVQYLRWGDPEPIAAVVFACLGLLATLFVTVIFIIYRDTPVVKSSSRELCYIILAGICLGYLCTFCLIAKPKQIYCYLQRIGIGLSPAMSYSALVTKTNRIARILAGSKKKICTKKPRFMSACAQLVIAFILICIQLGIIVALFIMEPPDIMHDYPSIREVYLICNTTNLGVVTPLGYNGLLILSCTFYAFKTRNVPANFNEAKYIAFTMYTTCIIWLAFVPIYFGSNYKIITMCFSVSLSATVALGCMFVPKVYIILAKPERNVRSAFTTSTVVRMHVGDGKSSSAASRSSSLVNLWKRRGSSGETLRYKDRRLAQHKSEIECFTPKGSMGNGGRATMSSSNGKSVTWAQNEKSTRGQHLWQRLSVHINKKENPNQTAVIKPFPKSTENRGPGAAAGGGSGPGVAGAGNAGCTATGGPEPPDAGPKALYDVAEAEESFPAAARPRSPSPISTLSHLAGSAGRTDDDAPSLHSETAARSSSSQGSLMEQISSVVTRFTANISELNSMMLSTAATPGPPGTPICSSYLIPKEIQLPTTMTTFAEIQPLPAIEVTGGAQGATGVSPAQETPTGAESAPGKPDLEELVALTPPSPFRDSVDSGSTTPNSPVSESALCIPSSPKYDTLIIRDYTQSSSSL

mGlu1–4,7,8 = experiment: Functional selectivity over the other mGlu receptors; format: cell-based
[2] = Intrinsic clearance in liver microsomes, rat; format: in vitro ADME; details: pH 7.4
[3] = Intrinsic clearance in liver microsomes, human; format: in vitro ADME; details: pH 7.4
[4] = Plasma protein binding, rat; format: in vitro ADME; details: pH 7.4
[5] = Plasma protein binding, human; format: in vitro ADME; details: pH 7.4
[6] = Brain homogenate binding, rat; format: in vitro ADME; details: pH 7.4, Rat fu,b
[7] = Rat IV plasma/brain level; format: in vivo; details: male, Sprague-Dawley, brain and plasma, 0.2 mg/kg
[8] = Rat IV and PO pharmacokinetics; format: in vivo
Outline: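 Plasma pharmacokinetics with IV dosing at 0.20 mg/kg and PO dosing at 10 mg/kg. Read-outs are Cmax, tmax, AUCinf, t1/2 and oral bioavailability F.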

[9] = system: amphetamine-induced hyperlocomotion; experiment: Reversal of amphetamine-induced hyperlocomotion; format: in vivo; details: rat
Outline: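 Male Sprague–Dawley rats, n = 7-8 per group. Test compound is given i.p. at 30 or 60 mg/kg in 10% Tween 80 in H2O, 30 min before amphetamine at 0.75 mg/kg s.c. Locomotion is compared with a vehicle/amphetamine control group.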

human mGlu5 [10] = target: T1, human mGlu5; experiment: cell-based
[11] = Intrinsic clearance in liver microsomes, mouse; format: in vitro ADME; details: pH 7.4
[12] = Plasma protein binding, mouse; format: in vitro ADME; details: pH 7.4
[13] = Mouse IV and PO pharmacokinetics; format: in vivo
marble burying = experiment: Marble burying assay; format: in vivo, mouse; details: male CD-1 mice, 30 mg/kg i.p., in words
[14] = male, Sprague-Dawley, plasma, iv, 0.2 mg/kg
[15] = male, Sprague-Dawley, plasma, po, 10 mg/kg

T1 sequence (P41594 21-1212): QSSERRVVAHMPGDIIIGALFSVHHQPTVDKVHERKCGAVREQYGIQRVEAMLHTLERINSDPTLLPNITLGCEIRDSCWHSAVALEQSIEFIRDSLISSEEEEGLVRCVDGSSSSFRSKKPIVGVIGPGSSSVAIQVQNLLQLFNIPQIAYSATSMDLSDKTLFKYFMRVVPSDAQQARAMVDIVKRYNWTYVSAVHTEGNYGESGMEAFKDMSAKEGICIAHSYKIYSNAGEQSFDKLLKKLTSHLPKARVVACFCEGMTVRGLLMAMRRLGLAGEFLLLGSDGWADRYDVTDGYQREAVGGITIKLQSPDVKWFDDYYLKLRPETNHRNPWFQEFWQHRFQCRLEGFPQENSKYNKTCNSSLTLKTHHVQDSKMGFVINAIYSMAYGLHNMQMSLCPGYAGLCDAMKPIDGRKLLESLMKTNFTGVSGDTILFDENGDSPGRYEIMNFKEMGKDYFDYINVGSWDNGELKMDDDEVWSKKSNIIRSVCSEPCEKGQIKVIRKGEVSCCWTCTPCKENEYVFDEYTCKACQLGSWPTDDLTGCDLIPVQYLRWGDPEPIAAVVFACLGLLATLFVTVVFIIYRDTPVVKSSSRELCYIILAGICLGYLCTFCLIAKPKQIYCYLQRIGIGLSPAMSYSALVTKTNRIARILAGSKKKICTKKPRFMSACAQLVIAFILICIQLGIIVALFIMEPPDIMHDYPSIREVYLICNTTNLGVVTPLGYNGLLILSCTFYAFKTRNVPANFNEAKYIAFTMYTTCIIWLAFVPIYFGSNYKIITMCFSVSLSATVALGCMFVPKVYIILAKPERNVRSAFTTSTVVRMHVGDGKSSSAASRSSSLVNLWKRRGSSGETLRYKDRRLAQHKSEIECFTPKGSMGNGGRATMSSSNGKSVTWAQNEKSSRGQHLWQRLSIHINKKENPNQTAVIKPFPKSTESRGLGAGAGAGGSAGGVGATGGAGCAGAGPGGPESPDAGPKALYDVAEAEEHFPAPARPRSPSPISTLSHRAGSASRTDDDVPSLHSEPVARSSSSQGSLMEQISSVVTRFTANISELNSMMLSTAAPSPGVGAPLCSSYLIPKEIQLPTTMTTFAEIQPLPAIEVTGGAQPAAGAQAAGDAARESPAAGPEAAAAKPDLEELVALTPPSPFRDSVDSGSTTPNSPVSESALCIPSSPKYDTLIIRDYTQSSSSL

SMILES: Cc1ccc(Oc2cc(C(=O)NCc3ccc(F)cn3)nc3ccsc23)cn1 [Compound 17a, N-((5-Fluoropyridin-2-yl)methyl)-7-((6-methylpyridin-3-yl)oxy)thieno[3,2-b]pyridine-5-carboxamide]
- EC50 (human mGlu5 [1]; hmGlu5 EC50 (μM), Table 2): 0.52 µM
- fold improvement in potency in comparison to hit compound 12 (human mGlu5 [1]; mGlu5 PAM EC50): 5 fold
- Ki (rat mGlu5): > 10000 nM
- displacement of [3H]methoxyPEPy radioligand binding (rat mGlu5): weak binding
- functional activity at mGlu1–4,7,8 (mGlu1–4,7,8): > 30 µM
- CLint scaled at 1 µM [2]: 152 mL/min/kg
- CLint scaled at 1 µM [3]: 173 mL/min/kg
- fraction unbound at 6 h, 5 µM [4]: 0.048
- fraction unbound at 6 h, 5 µM [5]: 0.056
- fraction unbound at 6 h, 1 µM [6]: 0.03
- Kp at 0.25 h [7]: 0.83
- Kp uu at 0.25 h [7]: 0.52
- F (%) ([8]; PO 10 mg/kg, 10 mg/kg): 8.22%
- Vd [8, 14]: 2.2 L/kg
- clearance [8, 14]: 36.9 mL/min/kg
- half-life [8, 14]: 82.2 min
- AUC(0-inf) [8, 15]: 371 ng·h/mL
- Cmax [8, 15]: 152 ng/mL
- Tmax [8, 15]: 30 min
- reversal of AHL ([9]; 60 mg/kg i.p., 30 min prior to 0.75 mg/kg s.c. amphetamine): ~30%
- reversal of amphetamine-induced hyperlocomotion ([9]; 30 or 60 mg/kg i.p., in words): reversed amphetamine-induced hyperlocomotion; also recorded: Dose-dependent reversal

SMILES: Cc1ccc(Oc2ccnc(C(=O)NCc3ccc(F)cn3)c2)cn1 [Compound 21d]
- mGlu5 PAM activity (human mGlu5 [1]; in words): complete loss of activity

SMILES: Cc1ccc(Nc2cc(C(=O)NCc3ccc(F)cn3)nc3ccsc23)cn1 [Compound 26]
- IC50 (human mGlu5 [10]): > 30000 nM

SMILES: Cc1ccc(Cc2cc(C(=O)NCc3ccc(F)cn3)nc3ccsc23)cn1 [Compound 27]
- IC50 (human mGlu5 [10]): > 30000 nM

Second part, led by results:

- IC50 (human mGlu5 [10]): 260 nM
SMILES: Cc1cncc(Oc2cc(C(=O)NCc3ccc(F)cn3)nc3ccsc23)c1 [Compound 28a]

- IC50 (human mGlu5 [10]): 203 nM
SMILES: Cc1ccncc1Oc1cc(C(=O)NCc2ccc(F)cn2)nc2ccsc12 [Compound 28b]

- IC50 (human mGlu5 [10]): > 30000 nM
SMILES: Cc1ncccc1Oc1cc(C(=O)NCc2ccc(F)cn2)nc2ccsc12 [Compound 28c]

- Ki (rat mGlu5): 160 nM
- displacement of [3H]methoxyPEPy radioligand binding (rat mGlu5): full displacement of radioligand binding
- CLint scaled at 1 µM [2]: 314 mL/min/kg
- CLint scaled at 1 µM [11]: 970 mL/min/kg
- CLint scaled at 1 µM [3]: 47 mL/min/kg
- fraction unbound at 6 h, 5 µM [4]: 0.115
- fraction unbound at 6 h, 5 µM [12]: 0.062
- fraction unbound at 6 h, 5 µM [5]: 0.068
- fraction unbound at 6 h, 1 µM [6]: 0.035
- drug in blood following PO administration ([13]; PO 10 mg/kg, in words): no measurable drug in blood
- Vd ([13]; plasma, iv, 1 mg/kg): 8.2 L/kg
- clearance ([13]; plasma, iv, 1 mg/kg): 141 mL/min/kg
- half-life ([13]; plasma, iv, 1 mg/kg): 41.4 min
SMILES: O=C(NCc1ccc(F)cn1)c1cc(Oc2cccnc2)c2sccc2n1 [Compound 28d, N-((5-fluoropyridin-2-yl)methyl)-7-(pyridin-3-yloxy)thieno[3,2-b]pyridine-5-carboxamide]
- functional activity at mGlu1–4,7,8 (mGlu1–4,7,8): > 30 µM
- marble burying (marble burying): anxiolytic activity; also recorded: significant reduction in marble burying; also recorded: Inhibition of marble burying

- IC50 (human mGlu5 [10]): 1900 nM
SMILES: Cc1ccc(Oc2cc(C(=O)NCc3ccc(F)cn3)nc3ccsc23)nc1 [Compound 28e]

Reference: paper PMC10114714 (ACS Bio & Med Chem Au, 2021)
